Reference: ChEMBL document CHEMBL1155242, “Radiolabeled 5-iodo-3'-O-(17beta-succinyl-5alpha-androstan-3-one)-2'-deoxyuridine and its 5'-monophosphate for imaging and therapy of androgen receptor-positive cancers: synthesis and biological evaluation” (J Med Chem, 2009)

Key:
Albumin = Albumin (Mus musculus, UniProt P07724); assay: Binding affinity to mouse serum albumin at 20 uCi after 60 mins by size-exclusion HPLC analysis; format: ADME; conditions: isolated protein, 1 h
Liver = assay: Biodistribution in liver of athymic NCr mouse xenografted with human OVCAR-3 cells assessed per gram of tissue at an average 39.5 uCi/dose, ip administered 9 days after tumor implantation as six fractionated doses every 4 days measured after 2 weeks of last dose by gamma counting; format: ADME, organism-based; conditions: in vivo, 336 h
Procedure, shortened: (§1)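 OVCAR-3-bearing and healthy athymic mice given fractionated ip doses on the six-dose every-4-days schedule; tissues, tumor and lavaged cells γ-counted at necropsy, %ID/g; DNA-bound 125I in cells measured as cpm/cell.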

[1] = Biodistribution in uterus of athymic NCr mouse xenografted with human OVCAR-3 cells assessed per gram of tissue at an average 39.5 uCi/dose, ip administered 9 days after tumor implantation as six fractionated doses every 4 days measured after 2 weeks of last dose by gamma counting; format: ADME, organism-based; conditions: in vivo, 336 h; procedure, shortened: as §1
[2] = Biodistribution in tumor of athymic NCr mouse xenografted with human OVCAR-3 cells assessed per gram of tissue at an average 39.5 uCi/dose, ip administered 9 days after tumor implantation as six fractionated doses every 4 days measured after 2 weeks of last dose by gamma counting; format: ADME, organism-based, Neoplasm; conditions: in vivo, 336 h; procedure, shortened: as §1
Mus musculus = assay: Toxicity in athymic NCr mouse xenografted with human OVCAR-3 cells assessed as hematocrit level at 0.25 mCi, ip administered 31 days after tumor implantation as single bolus dose measured 55 days after implantation by gamma counting in presence of SHBG (Rvb= 51.4 +/- 1.6 %); format: organism-based; conditions: in vivo, 1320 h
[3] = Biodistribution in small intestine of athymic NCr mouse xenografted with human OVCAR-3 cells assessed per gram of tissue at an average 39.5 uCi/dose, ip administered 9 days after tumor implantation as six fractionated doses every 4 days measured after 2 weeks of last dose by gamma counting; format: ADME, organism-based; conditions: in vivo, 336 h; procedure, shortened: as §1
Blood = assay: Biodistribution in blood of athymic NCr mouse xenografted with human OVCAR-3 cells assessed per gram of tissue at 0.25 mCi, ip administered 31 days after tumor implantation as single bolus dose measured 55 days after implantation by gamma counting in presence of SHBG; format: ADME, organism-based; conditions: in vivo
Procedure, shortened: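 Mice given one ip bolus of 0.25 mCi co-injected with SHBG; blood, tumor cells, solid tumors and normal tissues taken at necropsy and counted; %ID/g decay-corrected.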

OVCAR-3 = assay: Cellular uptake in human OVCAR-3 cells expressing androgen receptor assessed as ratio of [125I]UdR to thymidine incorporation in DNA at 1.75 uCi/mL after 24 hrs by gamma counting; format: ADME, cell-based; conditions: ovcar-3, 24 h
Procedure, shortened: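 OVCAR-3 cells treated with the radioligand; fraction of DNA thymidine replaced by 125IUdR determined after 24 h.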

LNCaP = assay: Cellular uptake in single-cell suspension of nonproliferating human LNCAP cells expressing androgen receptor assessed as increase in cellular retention at 0.37 uCi/mL after 5 to 16 hrs by gamma counting; format: ADME, cell-based
Procedure, shortened: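 Low-passage LNCaP held as single-cell suspension (non-proliferating) in RPMI-1640 with radioligand at 0.03 or 0.37 μCi/mL; whole-cell and nuclear radioactivity measured over time.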

[4] = Stability in mouse serum assessed as intact compound remaining at 10 to 20 uCi/mL after 10 mins by size-exclusion HPLC analysis; format: ADME, cell-free; conditions: read-out: Stability
Procedure, shortened: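 The compound was incubated in mouse serum, which lacks circulating SHBG. Aliquots were analysed on size-exclusion HPLC (TSK3000; phosphate/Na2SO4 buffer, pH 6.8, then an acetonitrile gradient). Extracts were analysed by C18 reversed-phase HPLC to measure intact compound remaining over time.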

[5] = Biodistribution in peritoneum of athymic NCr mouse xenografted with human OVCAR-3 cells at 1.12 uCi, ip after 24 hrs by gamma counting; format: ADME, organism-based; conditions: in vivo
[6] = Stability in human OVCAR-3 cells expressing androgen receptor assessed as compound degradation at 0.1 uCi/mL up to 4 hrs by silica gel instant thin layer chromatography; format: ADME, cell-based; conditions: read-out: Activity
[7] = Clearance in peritoneal cavity of athymic NCr mouse xenografted with human OVCAR-3 cells assessed as half life at 1.12 uCi, ip by gamma counting; format: ADME, organism-based; conditions: in vivo
Procedure, shortened: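 Peritoneal clearance measured in athymic NCr-nu/nu mice bearing intraperitoneal NIH:OVCAR-3 xenografts after an ip dose of the 125I compound. The peritoneal cavity was lavaged, and 125I was counted in the lavage and in the recovered tumor cells. Half-lives were estimated from the clearance curves.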

[8] = Chemical stability in RPMI-1640 serum-free medium assessed as compound hydrolysis at 12.2 uCi after 24 hrs by HPLC analysis; format: physicochemical; conditions: read-out: Activity
[9] = Biodistribution in […] in athymic NCr mouse xenografted with human OVCAR-3 cells at 45 uCi, ip after 72 hrs by gamma counting; format: ADME, organism-based; conditions: in vivo
Procedure, shortened: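 Athymic NCr-nu/nu mice with ip OVCAR-3; 45 μCi given ip without prior SSKI. Whole-body planar imaging at 72 h with region-of-interest analysis as percent of whole-body activity; peritoneal lavage cells and ascites counted.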

[10] = molecular target: T1, Sex hormone-binding globulin (Homo sapiens, UniProt P04278); assay: Binding affinity to human sex hormone binding globulin assessed as intact compound remaining at 10 to 20 uCi/mL after 60 mins by instant thin layer chromatography; format: ADME; conditions: read-out: Stability
T1 sequence (P04278 whole entry): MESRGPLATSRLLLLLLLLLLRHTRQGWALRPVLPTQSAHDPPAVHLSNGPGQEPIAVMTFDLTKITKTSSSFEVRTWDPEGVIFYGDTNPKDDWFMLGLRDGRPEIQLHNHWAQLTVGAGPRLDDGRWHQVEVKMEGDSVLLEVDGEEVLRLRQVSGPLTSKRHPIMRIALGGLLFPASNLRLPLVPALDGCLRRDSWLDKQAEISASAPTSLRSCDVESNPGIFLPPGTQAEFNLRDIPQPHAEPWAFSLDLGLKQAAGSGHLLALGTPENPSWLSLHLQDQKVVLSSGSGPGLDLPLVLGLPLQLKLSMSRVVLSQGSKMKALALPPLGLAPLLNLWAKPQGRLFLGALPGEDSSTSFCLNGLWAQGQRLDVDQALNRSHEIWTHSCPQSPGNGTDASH

[11] = Ratio of drug level in tumor to uterus in athymic NCr mouse xenografted with human OVCAR-3 cells at 180 uCi, ip administered 9 days after tumor implantation as six fractionated doses every 4 days measured after 72 hrs by gamma counting; format: ADME, organism-based; conditions: in vivo
[12] = Ratio of drug level in tumor to blood in athymic NCr mouse xenografted with human OVCAR-3 cells at 180 uCi, ip administered 9 days after tumor implantation as six fractionated doses every 4 days measured after 24 hrs by gamma counting; format: ADME, organism-based; conditions: tumour
[13] = Ratio of drug level in tumor to liver in athymic NCr mouse xenografted with human OVCAR-3 cells at 180 uCi, ip administered 9 days after tumor implantation as six fractionated doses every 4 days measured after 24 hrs by gamma counting; format: ADME, organism-based; conditions: in vivo
[14] = Ratio of drug level in tumor to uterus in athymic NCr mouse xenografted with human OVCAR-3 cells at 180 uCi, ip administered 9 days after tumor implantation as six fractionated doses every 4 days measured after 48 hrs by gamma counting; format: ADME, organism-based; conditions: in vivo

Sequence of Albumin (P07724 whole entry): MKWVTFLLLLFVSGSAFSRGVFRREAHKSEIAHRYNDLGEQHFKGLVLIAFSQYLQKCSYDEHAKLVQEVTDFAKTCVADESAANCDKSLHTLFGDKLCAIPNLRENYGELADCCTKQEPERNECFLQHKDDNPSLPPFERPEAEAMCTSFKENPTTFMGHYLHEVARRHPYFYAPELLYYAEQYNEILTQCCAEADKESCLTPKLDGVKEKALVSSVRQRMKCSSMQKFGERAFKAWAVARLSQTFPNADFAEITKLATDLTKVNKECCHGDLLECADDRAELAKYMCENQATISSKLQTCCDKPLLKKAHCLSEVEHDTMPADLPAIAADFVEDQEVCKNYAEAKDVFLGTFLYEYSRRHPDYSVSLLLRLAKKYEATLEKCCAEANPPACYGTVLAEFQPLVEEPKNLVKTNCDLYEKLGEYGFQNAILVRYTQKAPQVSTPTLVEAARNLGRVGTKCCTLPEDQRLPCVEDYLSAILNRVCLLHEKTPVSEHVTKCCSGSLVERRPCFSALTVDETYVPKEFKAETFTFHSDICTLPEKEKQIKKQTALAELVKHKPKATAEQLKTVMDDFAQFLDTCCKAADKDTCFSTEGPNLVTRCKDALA

SMILES: C[C@]12CCC(=O)C[C@@H]1CC[C@@H]1[C@@H]2CC[C@]2(C)[C@@H](OC(=O)CCC(=O)O[C@H]3C[C@H](n4cc([125I])c(=O)[nH]c4=O)O[C@@H]3COP(=O)(O)O)CC[C@@H]12
- Activity (Albumin): Active
- Drug uptake (Liver): 0.017 %ID
- Drug uptake [1]: 0.027 %ID
- Drug uptake [2]: 2.892 %ID
- Activity (Mus musculus): 55.2%
- Drug uptake [3]: 0.011 %ID
- Drug uptake (Blood): 0.057 %ID
- Ratio (OVCAR-3): 0.002

SMILES: C[C@]12CCC(=O)C[C@@H]1CC[C@@H]1[C@@H]2CC[C@]2(C)[C@@H](OC(=O)CCC(=O)O[C@H]3C[C@H](n4cc([125I])c(=O)[nH]c4=O)O[C@@H]3CO)CC[C@@H]12
- fold change (FC) (LNCaP): 10
- remaining at 10 min [4]: < 1.5%
- Drug uptake [5]: > 95%
- metabolised at 4 h, 0.1 uCi/mL [6]: 60%
- t1/2 [7]: 68 h
- degraded at 24 h, 12.2 uCi [8]: 30%
- Drug uptake [9]: 3.4%
- remaining at 1 h [10]: > 91%
- Ratio [11]: 7.4
- Ratio [12]: 64.7
- Ratio [13]: 65
- Ratio [14]: 16.6
